Source: PubChem
Shown are actives, neighbours in structure and some others; about 1.5% of the full set was active somewhere.
HNF4A DNA FP: change in binding of human HNF4 alpha to DNA | P41235 | HNF4a-FITC DNA binding, fluorescence polarization, 1 h | activity change, % at 10 µM | 360,000 tested, 0.3% active | AID 1224865; in the data active = activity change above about 30%, passing the limit was not always enough
ZTA counter: blocks Epstein-Barr virus ZTA, an EBNA-1 counter-screen. P03206. ZTA-DNA binding, fluorescence polarization. inhibition, % at 11 µM. 320,000 tested, 0.15% active; in the data active = inhibition above about 33%
Target sequence (P03206 whole entry, looked up): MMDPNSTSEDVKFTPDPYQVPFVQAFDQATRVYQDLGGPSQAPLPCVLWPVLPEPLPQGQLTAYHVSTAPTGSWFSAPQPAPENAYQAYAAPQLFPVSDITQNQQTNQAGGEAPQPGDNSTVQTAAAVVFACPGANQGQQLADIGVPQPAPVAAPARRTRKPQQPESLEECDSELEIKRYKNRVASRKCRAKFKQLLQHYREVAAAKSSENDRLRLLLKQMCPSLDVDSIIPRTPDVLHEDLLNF
LANA-H2A inh: blocks KSHV LANA binding to histone H2A/H2B; AID 2629; cell-free LANA-H2A/H2B peptide, fluorescence polarization; inhibition, % (concentration not given with the values); 320,000 tested, 0.6% active; Q9QR71; in the data active = inhibition mostly above about 10%, no sharp cut-off; inactive = mostly below about 6.7%
EBNA-1 inh: blocks EBNA-1 binding to DNA | AID 1950 | EBNA-1 DNA binding, fluorescence polarization | inhibition, % at 14.8 µM | 300,000 tested, 0.34% active; in the data active = inhibition above about 28%
A1 inh: inhibitors of the anti-apoptotic protein A1, read as caspase activation | MEF A1-2A-BIM cells, Caspase-Glo 3/7 luminescence, 3 h; percent of clofoctol response, vehicle zero | caspase activation, % (concentration not given with the values) | 330,000 tested, 0.066% active | AID 2462;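 active = over half of replicate activation scores above 10%, or exactly half above 10 with the replicate mean above 10; inconclusive = replicate mean below 10 yet half the replicates above 10; inactive = over half of replicates below 10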
CSN inh: blocks human CSN-mediated cullin deneddylation; 360,000 tested, 0.38% active; Purified CSN, SCF-Nedd8-OG deneddylation, fluorescence polarization; inhibition, % at 12.5 µM; Q92905; AID 651999;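 active = pattern-corrected inhibition above about 35%, with an unprinted fluorescence ratio check between 0.5 and 1.5, limit read from the data, passing the limit was not always enough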
Target sequence (Q92905 whole entry, looked up, one chain of several): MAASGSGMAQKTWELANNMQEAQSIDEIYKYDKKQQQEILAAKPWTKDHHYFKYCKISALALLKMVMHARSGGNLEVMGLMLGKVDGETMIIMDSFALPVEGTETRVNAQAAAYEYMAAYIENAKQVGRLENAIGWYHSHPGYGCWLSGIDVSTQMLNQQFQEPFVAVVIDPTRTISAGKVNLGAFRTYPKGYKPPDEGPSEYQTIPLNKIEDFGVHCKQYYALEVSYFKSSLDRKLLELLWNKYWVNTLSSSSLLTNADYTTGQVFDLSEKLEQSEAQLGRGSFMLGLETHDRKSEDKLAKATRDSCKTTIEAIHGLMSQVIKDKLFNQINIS
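Schedule: reaction 90 min, room temperature / Assay system: HEK293T-derived human Csn5 enzyme / Input: Csn5 at 0.24 nM final / Measure: inhibition of Csn5 cleavage, % / Control set: substrate-only high control, full reaction low control / Technique: fluorescence polarization of the substrate / Buffer or medium: Tris/NaCl/DTT buffer, pH 7.5 / Reagent: SCFSkp2-Nedd8OG substrate at 10 nM final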
Each line names hits and unclear results; the compound was inactive in the other large screens; ! = not active in a repeat.

O=C(Nc1ccc(Oc2ccccc2)cc1)C1CC1	none
CN(C)c1ccc2nc3ccc(=[N+](C)C)cc-3sc2c1	EBNA-1 inh active (no result: ZTA counter)
COc1ccc(C(=O)NCCCN2CCN(CCCNC(=O)c3ccc(OC)c(OC)c3)CC2)cc1OC	none (no result: ZTA counter, LANA-H2A inh, EBNA-1 inh, A1 inh)
COc1cccc(Cl)c1NC(=O)N1CCN(c2ccnc3cc(Cl)ccc23)CC1	LANA-H2A inh 39.6
O=C(C=Cc1cccs1)c1ccccc1	none (no result: ZTA counter, LANA-H2A inh, EBNA-1 inh, A1 inh)
CCCCCn1nc(-c2ccccc2)c2nc3ccccc3nc21	LANA-H2A inh 29.9
CCOC(=O)C1=CCN(S(=O)(=O)c2ccccc2F)C1c1ccc(Cl)c(Cl)c1 (stereo not drawn)	none (no result: ZTA counter, LANA-H2A inh, EBNA-1 inh, A1 inh)
CCOc1ccc(Cl)cc1S(=O)(=O)N1CCC(C(=O)NCc2ccco2)CC1	none
COc1ccc(NS(=O)(=O)c2ccc(C)c(NC(=O)CN3C(=O)NC4(CCCC4)C3=O)c2)cc1	CSN inh 109.5 (no result: EBNA-1 inh)
O=C(NCCCCCCCN1CCCCCCC1)C(C1CCCCC1)C1CCCCC1	CSN inh 55.4 (no result: ZTA counter, LANA-H2A inh, EBNA-1 inh, A1 inh)
CC(=O)Nc1c(S(=O)(=O)c2ccccc2)c2nc3ccccc3nc2n1Cc1ccccc1	none
Cc1cc(N2CCOCC2)ccc1/C=C1\NC(=O)N(CC(=O)Nc2ccc(F)cc2)C1=O	none
O=C(CNC(=O)c1ccc(Cl)cc1Cl)OCc1cn2cc(Br)ccc2n1	none (no result: ZTA counter, EBNA-1 inh)
CCCCc1c(C)[nH]c(=S)[nH]c1=O	none
CC(C(=O)Nc1ccccc1F)N1C(=O)c2ccccc2C1=O (stereo not drawn)	none
CCN(C[C@H]1N[C@@](C)(C(=O)OC)[C@H]2C(=O)N(C)C(=O)[C@@H]12)C(=O)c1ccc(F)cc1	none (no result: ZTA counter, LANA-H2A inh, EBNA-1 inh, A1 inh)
O=C(NCc1n[nH]c(=S)n1-c1ccc(F)cc1)c1ccc(S(=O)(=O)N2CCOCC2)cc1	HNF4A DNA FP 32.3
CCOc1ccc(NC(=O)C23CC4CC(C2)CC(c2ccccc2)(C4)C3)cc1	LANA-H2A inh 14.3
COc1ccc(-c2csc(NC(C)c3nc4cc(C(F)(F)F)ccc4n3CCOCCO)n2)cc1 (stereo not drawn)	none
CCOc1ccccc1NC(=O)CN1CCC(C(=O)c2ccc(OC)cc2)CC1	none
COc1ccc(C)cc1NC(=O)CSc1nnc2ccc(-c3ccncc3)nn12	none
CC1(C(=O)Nc2cccc(-n3cnnn3)c2)Cc2ccccc2C(=O)O1 (stereo not drawn)	CSN inh 100.6 (no result: ZTA counter, EBNA-1 inh)
CC(=O)N1CCC(N2CCN(Cc3ccc(C)cc3)C(CCO)C2)CC1 (stereo not drawn)	LANA-H2A inh 76.9
Cc1cc(/C=C2\SC(=S)NC2=O)c(C)[nH]1	HNF4A DNA FP 57
O=C1c2nc3cc(-c4ccco4)[nH]n3c(=O)c2CN1C1CCCCC1	CSN inh 46
O=C(Nc1ccnn1C1CCN(C(=O)c2cccc(C(F)(F)F)c2)CC1)C1CC1	LANA-H2A inh 17 (no result: ZTA counter, EBNA-1 inh)
Cc1[nH]c(=S)[nH]c(=O)c1CCCO	LANA-H2A inh 18
CCCC1C2CN(C(C)C)CC=C2C(C#N)=C(N)C1(C#N)C#N (stereo not drawn)	LANA-H2A inh 30.4
Cc1cc(C(=O)COC(=O)CCc2nc3ccccc3s2)c(C)n1C	LANA-H2A inh 13 (no result: A1 inh)
Cc1c(C(=O)N/N=C/c2cccnc2)nnn1-c1nonc1N	none
CS(=O)(=O)c1ccc(-c2nnn(CC(N)=O)n2)cc1	none
COc1ccc2nc(NC(=O)c3cccc(-c4cc5ccccc5oc4=O)c3)sc2c1	EBNA-1 inh 44
CC(=Cc1ccccc1)C=C1SC(=S)N(CCCC(=O)Nc2ccc(C(=O)O)c(O)c2)C1=O	none (no result: ZTA counter, LANA-H2A inh, EBNA-1 inh, A1 inh)
CCOC(=O)C1CCN(C(=O)c2ccc(N3CCOCC3)c([N+](=O)[O-])c2)CC1	LANA-H2A inh 20.8 (no result: EBNA-1 inh)
Cc1oc(-c2cccs2)nc1CN1CCC(CO)(CCOc2ccccc2)CC1	LANA-H2A inh 13.4
COc1ccc(S(=O)(=O)N2CCC3(CC2)CC(=O)c2ccccc2O3)cc1OC	none
O=C(Nc1ccn(C2CCC(CO)O2)c(=O)n1)c1ccccc1 (stereo not drawn)	none (no result: ZTA counter, LANA-H2A inh, EBNA-1 inh, A1 inh)
COCCCn1c(=NC(=O)c2ccccc2)c(C#N)cc2c(=O)n3cccc(C)c3nc21	LANA-H2A inh 27
CCOC(=O)c1c(=O)n(O)c2ccc(OC)cc2[n+]1[O-]	LANA-H2A inh 81.7
Cc1ccc(/C=C/C(=O)c2ccccc2O)cc1	none
O=C(NCCc1ccccc1)C1Cc2c(-c3ccc(Cl)cc3)ccnc2O1 (stereo not drawn)	none (no result: ZTA counter, LANA-H2A inh, EBNA-1 inh, A1 inh)
Cc1ccc(CN(C)C(=O)c2cc(COc3cccc(C(F)(F)F)c3)on2)o1	none
CC[N+](C)(C)CC/C=C1/c2ccccc2Sc2ccc(Cl)cc21	none
CN(C)C(CNC(=O)c1ccc(Cl)c(S(=O)(=O)N2CCCCCC2)c1)c1ccccc1 (stereo not drawn)	LANA-H2A inh 14.5 (no result: EBNA-1 inh)
CC(C(=O)Nc1ncn[nH]1)N1C(=O)c2ccccc2C1=O (stereo not drawn)	LANA-H2A inh 16.7
O=C(NCc1n[nH]c(=S)n1-c1ccccc1)c1ccc(S(=O)(=O)N2CCOCC2)cc1	none
CCN(CCc1ccccc1)c1ccc2c(c1)C1CC2CCN1Cc1ccccc1 (stereo not drawn)	none (no result: ZTA counter, LANA-H2A inh, EBNA-1 inh, A1 inh)
C=CCN1C(=O)C2(NNc3ccccc3O2)c2ccccc21 (stereo not drawn)	HNF4A DNA FP 70.9
CC(C)Cc1nnc(NC(=O)CCC(=O)N2CCCCC2)s1	none
Cc1ccc(OCCN2C(=O)NC3(CCc4ccccc4C3)C2=O)cc1 (stereo not drawn)	none
COc1ccc(CCNC(=O)C(C)OC(=O)c2nsc(Cl)c2Cl)cc1OC (stereo not drawn)	none
CC(=O)Nc1ccc(S(=O)(=O)NCCC(=O)OCc2nc(N)nc(Nc3ccccc3C)n2)cc1	LANA-H2A inh 157.2
COc1ccc(C(=O)/C=C/c2cn(CC(O)CN3CCN(C)CC3)c3ccccc23)cc1OC (stereo not drawn)	HNF4A DNA FP 47.7, CSN inh 55.3
CCOC(=O)C1CCCN(C(=O)c2cc(COc3ccc(C)nc3)on2)C1 (stereo not drawn)	LANA-H2A inh 18 (no result: ZTA counter, EBNA-1 inh)
NS(=O)(=O)c1ccc(-c2ccc(C=O)o2)cc1	A1 inh inconclusive
CC(=O)c1ccc(NC(=O)C(C)Nc2ccc(Cl)cc2)cc1 (stereo not drawn)	none
Cc1ccc(NC(=O)C(=O)NCC2OCCc3ccccc32)cc1 (stereo not drawn)	none
Cc1cc(C(=O)CCl)c(C)n1CCc1ccc(Cl)cc1	A1 inh 14
O=C(N/N=C\c1cccnc1)c1cc(-c2ccc(Cl)s2)[nH]n1	CSN inh 38.6
Cc1cc(C)c(NC(=O)C2CCCN2C)c(C)c1 (stereo not drawn)	none
